Data as given in ChEMBL document CHEMBL4373658, “Scaffold hybridization strategy towards potent hydroxamate-based inhibitors of Flaviviridae viruses and Trypanosoma species” (Medchemcomm, 2019).
pEC50: −log10 of the molar value. Activity calls are given as the source filed them. No cut-off for these calls is given here.

Legend:
[1] = Inhibition of HCV genotype 1b NS3/4A protease; set-up: species or system Hepatitis C virus subtype 1b
Hepatitis C virus [2] = test: Antiviral activity against HCV genotype 1b Con1 infected in human HuH5.2 cells assessed as reduction in viral replication incubated for 3 days by luciferase reporter gene assay; format: functional, organism-based, Hepacivirus hominis; settings: subtype 1b Con1, Huh-5-2, 72 h
Method in brief: (§1)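 Stable subgenomic replicon cell lines (Huh5-2 HCV 1b Con1 firefly luciferase; Huh7.5-3a S52, Huh7.5-4a ED43; Huh7-D2 DENV2 16681 Renilla luciferase) seeded 1×10^4 cells/well, 24 h at 37 °C, then serial compound dilutions in complete DMEM without G418 for 3 days at 37 °C. Lysate F-Luc or R-Luc (12 μM coelenterazine, pH 7.4 buffer) normalized to Bradford protein, expressed as % of DMSO control. EC50 from nonlinear regression of log concentration.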

Hepatitis C virus [3] = test: Antiviral activity against HCV genotype 4a ED43 infected in human HuH7.5 cells assessed as reduction in viral replication incubated for 3 days by luciferase reporter gene assay; format: functional, organism-based, Hepacivirus hominis; settings: subtype 4a ED43, Huh7.5, 72 h; method in brief: as §1
[4] = Selectivity index, ratio of CC50 for human Huh5.2 cells to EC50 for HCV genotype 1b Con1; format: toxicity; settings: read-out: Ratio CC50/EC50
Method in brief: (§2)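 Viability read as intracellular ATP, not MTT: 10^4 Huh5-2 cells/well, after 24 h exposed to compounds 72 h at 37 °C, 5% CO2, lysed, luminescent ATP kit read, ATP normalized to protein. CC50 versus DMSO control via nonlinear regression of log concentration; mean ± SD of three independent experiments in triplicate. SI = CC50/EC50.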

[5] = Selectivity index, ratio of CC50 for human Huh5.2 cells to EC50 for HCV genotype 4a ED43; format: toxicity; settings: read-out: Ratio CC50/EC50; method in brief: as §2
Trypanosoma brucei = test: Antitrypanosomal activity against Trypanosoma brucei 221 bloodstream form assessed as inhibition of growth incubated for 4 days by resazurin dye based fluorescence assay; format: functional, organism-based; settings: Trypanosoma brucei, 221, 96 h
Trypanosoma cruzi = test: Antitrypanosomal activity against Trypanosoma cruzi strain CL Brener epimastigotes form assessed as inhibition of growth incubated for 4 days by resazurin dye based fluorescence assay; format: functional, organism-based; settings: 96 h
[6] = Cytotoxicity against rat L6 cells assessed as reduction in cell viability incubated for 6 days by resazurin dye based fluorescence assay
Method in brief: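 Rat skeletal myoblast L6 cells seeded in triplicate at 1 × 10⁴ mL⁻¹ in growth medium containing a range of compound concentrations, 6 days at 37 °C; resazurin added, 8 h further, fluorescence read. CC50 = concentration giving 50% growth inhibition; mean of triplicate experiments ± SEM.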

[7] = Selectivity index, ratio of CC50 for rat L6 cells to EC50 for Trypanosoma brucei 221 bloodstream form; format: toxicity; settings: read-out: Ratio CC50/EC50
Method in brief: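 T. brucei strain 221 bloodstream forms in modified Iscove's medium diluted to 2.5 × 10⁴ mL⁻¹, eight-point concentration curves at 37 °C; resazurin added after 48 h, further 16 h incubation; fluorescence at excitation 545 nm, emission 590 nm. EC50 and EC90 from triplicate experiments. SI = L6 CC50/EC50.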

[8] = Selectivity index, ratio of CC50 for rat L6 cells to EC50 for Trypanosoma cruzi strain CL Brener epimastigotes; format: toxicity; settings: read-out: Ratio CC50/EC50
[9] = Cytotoxicity against human HuH5.2 cells assessed as reduction in cell viability incubated for 72 hrs by measuring intracellular ATP levels
Hepatitis C virus [10] = test: Antiviral activity against HCV genotype 3a S52 infected in human HuH7.5 cells assessed as reduction in viral replication incubated for 3 days by luciferase reporter gene assay; format: functional, organism-based, Hepacivirus hominis; settings: subtype 3a S52, Huh7.5, 72 h; method in brief: as §1
dengue virus type 2 = test: Antiviral activity against DENV 2 16681 infected in human HuH7 cells assessed as reduction in viral replication incubated for 3 days by luciferase reporter gene assay; format: functional, organism-based; settings: Dengue virus, 16681, Huh-7, 72 h; method in brief: as §1
[11] = Selectivity index, ratio of CC50 for human Huh5.2 cells to EC50 for HCV genotype 3a S52; format: toxicity; settings: read-out: Ratio CC50/EC50; method in brief: as §2
[12] = Selectivity index, ratio of CC50 for human Huh5.2 cells to EC50 for DENV2 16681; format: toxicity; settings: read-out: Ratio CC50/EC50
[13] = target: RNA-directed RNA polymerase (Hepacivirus hominis, UniProt O39930); test: Inhibition of HCV genotype 1b NS5B RNA dependent RNA polymerase; set-up: species or system Hepatitis C virus subtype 1b
RNA-directed RNA polymerase, sequence (O39930 whole entry): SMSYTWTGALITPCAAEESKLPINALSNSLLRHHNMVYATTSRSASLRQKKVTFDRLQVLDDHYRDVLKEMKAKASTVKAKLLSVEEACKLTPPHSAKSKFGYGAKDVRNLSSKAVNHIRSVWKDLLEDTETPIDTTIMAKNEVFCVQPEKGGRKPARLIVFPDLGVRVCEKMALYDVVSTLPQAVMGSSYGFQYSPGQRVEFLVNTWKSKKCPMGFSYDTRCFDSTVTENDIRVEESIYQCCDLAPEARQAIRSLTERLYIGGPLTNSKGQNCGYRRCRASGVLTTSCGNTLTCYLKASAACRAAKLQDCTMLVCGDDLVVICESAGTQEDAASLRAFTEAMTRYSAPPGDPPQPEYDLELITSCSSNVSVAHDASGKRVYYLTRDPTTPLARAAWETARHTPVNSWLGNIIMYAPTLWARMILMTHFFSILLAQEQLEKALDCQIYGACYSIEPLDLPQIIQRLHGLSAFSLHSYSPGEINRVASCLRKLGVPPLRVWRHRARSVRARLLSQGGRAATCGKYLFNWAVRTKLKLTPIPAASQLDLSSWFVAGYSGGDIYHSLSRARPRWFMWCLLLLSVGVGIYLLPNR

Nonstructural protein 5A = target: T1, Nonstructural protein 5A (Hepatitis C virus, UniProt Q5L478); test: Inhibition of HCV genotype 1b NS5A; set-up: species or system Hepatitis C virus subtype 1b
T1 sequence (Q5L478 whole entry): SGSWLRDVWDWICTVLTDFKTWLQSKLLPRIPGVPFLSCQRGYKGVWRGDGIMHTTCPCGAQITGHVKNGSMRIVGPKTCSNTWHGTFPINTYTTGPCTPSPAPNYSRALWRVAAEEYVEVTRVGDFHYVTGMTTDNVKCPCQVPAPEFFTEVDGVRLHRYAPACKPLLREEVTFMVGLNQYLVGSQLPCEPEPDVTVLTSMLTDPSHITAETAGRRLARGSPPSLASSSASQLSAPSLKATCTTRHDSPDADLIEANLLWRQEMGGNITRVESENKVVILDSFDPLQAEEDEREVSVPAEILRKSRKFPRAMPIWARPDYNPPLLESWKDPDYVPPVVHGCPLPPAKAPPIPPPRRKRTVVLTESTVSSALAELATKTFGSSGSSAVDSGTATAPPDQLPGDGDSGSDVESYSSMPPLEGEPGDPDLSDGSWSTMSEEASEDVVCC

Hepatitis C virus [14] = test: Antiviral activity against HCV genotype 4a ED43 infected in human HuH7.5 cells assessed as reduction in viral RNA at 0.01 to 10 uM incubated for 3 days by qRT-PCR analysis; format: functional, organism-based; settings: Hepacivirus hominis, subtype 4a ED43
Method in brief: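 Huh7.5-4a replicon cells treated with serial dilutions or DMSO; (+) strand HCV RNA quantified by RT-qPCR, normalized to housekeeping gene YWHAZ mRNA, expressed as percentage of solvent-treated control.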

Hepatitis C virus [15] = test: Antiviral activity against HCV genotype 4a ED43 infected in human HuH7.5 cells assessed as reduction in viral NS5A expression at 2 to 5 uM incubated for 3 days by immunofluorescence assay; format: functional, organism-based; settings: Hepacivirus hominis, subtype 4a ED43
Method in brief: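 Huh7.5-4a replicon cells given serial compound dilutions or DMSO; HCV NS5A detected by indirect immunofluorescence, nuclei stained with propidium iodide as viability control, confocal imaging.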

Row | Compound | pEC50 (Hepatitis C virus [2]) | pEC50 (Hepatitis C virus [3]) | selectivity ratio [4] | selectivity ratio [5] | pEC50 (Trypanosoma brucei) | EC90 (Trypanosoma brucei) | pEC50 (Trypanosoma cruzi) | EC90 (Trypanosoma cruzi) | CC50 at 144 h [6] | selectivity ratio [7] | selectivity ratio [8] | CC50 at 72 h [9] | other results
1 | CC[C@@H]1[C@@H]2CN(C(=O)[C@H](C(C)(C)C)NC(=O)O[C@@H]3C[C@H]3CCCCC(F)(F)c3nc4ccc(OC)cc4nc3O2)[C@@H]1C(=O)N[C@]1(C(=O)NS(=O)(=O)C2(C)CC2)C[C@H]1C(F)F |  |  |  |  |  |  |  |  |  |  |  |  | pEC50 [1]: 8.48
2 | O=C(CN1C(=O)N(Cc2ccccc2)C2(CCc3ccccc32)C1=O)NO (stereo unspecified) | 6.66 | 6.85 | 34 | 54 | 7.00 | 0.192 µM | 5.77 | 3.01 µM | 6.27 µM | 62 | 4 | 7.53 µM | 
3 | O=C(CN1C(=O)NC2(CCc3ccccc32)C1=O)NO (stereo unspecified) | 5.53 | 6.24 | > 68 | > 345 | 6.36 | 0.8 µM | < 4.52 | > 30 µM | 268 µM | 609 |  | > 200 µM | pEC50 (Hepatitis C virus [10]): 5.53; pEC50 (dengue virus type 2): 4.02; selectivity ratio [11]: > 67; selectivity ratio [12]: > 2
4 | CN1C(=O)N(CC(=O)NO)C(=O)C12CCCCc1ccccc12 (stereo unspecified) | 5.93 | 6.96 | 95 | 1020 | 6.64 | 0.3 µM | 4.97 | 15.3 µM | 16.4 µM | 71 | 2 | 112 µM | 
5 | COc1c(-c2ccc3cc(NS(C)(=O)=O)ccc3c2)cc(-n2ccc(=O)[nH]c2=O)cc1C(C)(C)C [DASABUVIR] |  |  |  |  |  |  |  |  |  |  |  |  | pEC50 [13]: 8.74
6 | CN1C(=O)N(CC(=O)NO)C(=O)C12CCc1ccccc12 (stereo unspecified) | 5.85 | 6.68 | 19 | 128 | 5.91 | 1.93 µM | < 4.52 |  | 550 µM | 451 |  | 26.9 µM | 
7 | O=C(CN1C(=O)NC2(CCCc3ccccc32)C1=O)NO (stereo unspecified) | 5.85 | 6.42 | > 142 | > 526 | 6.15 | 1.27 µM | < 4.52 | > 30 µM | 419 µM | 590 |  | > 200 µM | pEC50 (Hepatitis C virus [10]): 5.63; pEC50 (dengue virus type 2): 4.21; selectivity ratio [11]: > 84; selectivity ratio [12]: > 3
8 | O=C(CN1C(=O)CNC2(CCCCCC2)C1=O)NO |  |  |  |  | 5.73 | 2.53 µM |  |  |  |  |  |  | 
9 | CC(C)OC(=O)[C@H](C)N[P@](=O)(OC[C@H]1O[C@@H](n2ccc(=O)[nH]c2=O)[C@](C)(F)[C@@H]1O)Oc1ccccc1 [SOFOSBUVIR] |  |  |  |  |  |  |  |  |  |  |  |  | pEC50 [13]: 6.99
10 | COC(=O)N[C@H](C(=O)N1CCC[C@H]1c1nc(-c2ccc(-c3ccc(-c4c[nH]c([C@@H]5CCCN5C(=O)[C@@H](NC(=O)OC)C(C)C)n4)cc3)cc2)c[nH]1)C(C)C [DACLATASVIR] |  |  |  |  |  |  |  |  |  |  |  |  | pEC50 (Nonstructural protein 5A): 11.70
11 | O=C1NC(=O)C2(CCc3ccccc32)N1 (stereo unspecified) | < 5.00 |  |  |  | < 4.30 |  | < 3.30 |  | > 500 µM |  |  | > 10 µM | 
12 | CN1C(=O)N(CC(=O)NO)C(=O)C12CCCc1ccccc12 (stereo unspecified) | 5.84 | 6.68 | 99 | 682 | 5.72 | 4.69 µM | 4.56 | 42.1 µM | 28.2 µM | 15 | 1 | 143 µM | Activity (Hepatitis C virus [14]): Active
13 | O=C(CN1C(=O)N(Cc2ccccc2)C2(CCCc3ccccc32)C1=O)NO (stereo unspecified) | 6.49 | 7.15 | 28 | 127 | 7.30 | 0.077 µM | 6.02 | 1.71 µM | 3.17 µM | 63 | 3 | 8.9 µM | 
14 | O=C(CN1C(=O)NC2(CCCCc3ccccc32)C1=O)NO (stereo unspecified) | 6.60 | 7.00 | 794 | 1980 | 6.40 | 0.52 µM | < 4.52 |  | 125 µM | 313 |  | 198 µM | pEC50 (Hepatitis C virus [10]): 7.10; pEC50 (dengue virus type 2): 4.79; selectivity ratio [11]: 2480; selectivity ratio [12]: 12; Activity (Hepatitis C virus [14]): Active; Activity (Hepatitis C virus [15]): Active
15 | O=C1Cn2c(cc3ccccc32)C(=O)N1O | 3.90 |  | > 1.6 |  |  |  |  |  |  |  |  | > 200 µM | 
16 | O=C(CN1C(=O)N(Cc2ccccc2)C2(CCCCc3ccccc32)C1=O)NO (stereo unspecified) | 6.00 | 6.92 | 5 | 45 | 7.89 | 0.018 µM | 6.31 | 0.94 µM | 7.85 µM | 604 | 16 | 5.45 µM | 
